Calls of active or inactive are those of the source. No cut-off for these calls is given here.
Legend:
[1] = target: T1, Choline trimethylamine-lyase (Desulfovibrio alaskensis, UniProt Q30W70); experiment: (§1) Inhibition of N-terminal His6-tagged Desulfovibrio desulfuricans G20 CutC encoding 52 residues assessed as reduction in acetaldehyde using choline as substrate in presence of NADH-dependent yeast alcohol dehydrogenase by UV-Vis absorbance based assay
T1 sequence (Q30W70 whole entry): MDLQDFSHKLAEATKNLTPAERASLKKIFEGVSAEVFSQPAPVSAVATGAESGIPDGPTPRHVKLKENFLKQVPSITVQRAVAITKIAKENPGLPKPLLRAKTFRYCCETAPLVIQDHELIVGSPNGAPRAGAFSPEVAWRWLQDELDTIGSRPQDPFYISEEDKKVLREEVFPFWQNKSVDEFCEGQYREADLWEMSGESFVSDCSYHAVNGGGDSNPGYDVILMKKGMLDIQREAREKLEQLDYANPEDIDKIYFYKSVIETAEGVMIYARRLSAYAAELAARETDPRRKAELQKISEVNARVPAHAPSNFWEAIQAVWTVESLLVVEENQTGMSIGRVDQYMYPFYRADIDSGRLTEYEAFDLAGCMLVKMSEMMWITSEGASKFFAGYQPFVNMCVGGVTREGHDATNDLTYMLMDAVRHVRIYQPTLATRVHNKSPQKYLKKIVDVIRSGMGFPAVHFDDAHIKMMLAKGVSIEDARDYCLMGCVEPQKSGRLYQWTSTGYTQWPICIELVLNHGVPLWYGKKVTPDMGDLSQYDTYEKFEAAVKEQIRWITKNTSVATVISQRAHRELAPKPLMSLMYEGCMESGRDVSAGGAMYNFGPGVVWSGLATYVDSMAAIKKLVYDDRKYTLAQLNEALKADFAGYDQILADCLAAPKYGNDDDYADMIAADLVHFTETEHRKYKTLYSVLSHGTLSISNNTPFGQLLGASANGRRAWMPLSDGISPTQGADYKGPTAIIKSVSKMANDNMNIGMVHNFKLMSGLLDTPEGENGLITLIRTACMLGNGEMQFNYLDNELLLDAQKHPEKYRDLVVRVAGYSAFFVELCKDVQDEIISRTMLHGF

[2] = Inhibition of CutC in Escherichia coli MS 200-1 assessed as reduction in d9-TMA formation using d9-choline chloride as substrate incubated for 4 hrs under anaerobic condition by LC-MS-MS analysis
[3] = Metabolic stability in human intestinal S9 fraction assessed as parent compound remaining at 33 uM incubated for 2 hrs by LC/MS/MS analysis; assay type: ADME, subcellular, Intestine; details: read-out: Stabilty
Outline: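 Mixed-gender human intestinal S9 (4 mg mL−1 stock) in 100 mM potassium phosphate pH 7.4 with NADPH cofactor, 6 mM MgCl2 and 1 mM EDTA. Compound at 33 μM final, in triplicate, 2 h at 37 °C. No-cofactor negative control. Supernatant diluted and percent intact compound quantified by LC-MS/MS.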

[4] = Inhibition of CutC (unknown origin) in human feces assessed as reduction in TMA production using choline as substrate by LC-MS/MS analysis; assay type: tissue-based, Bacteria
[5] = target: T2, Choline trimethylamine-lyase (Desulfovibrio alaskensis) (UniProt Q30W70); experiment: as §1
T2 sequence (whole entry): T1 sequence (Q30W70 whole entry)

[6] = (§2) Binding affinity to CutC (unknown origin) by CM5 sensor chip immobilization based surface plasmon resonance analysis; design: species or system Bacteria
[7] = system: Bacteria; experiment: as §2
[8] = system: Saccharomyces cerevisiae; experiment: Effect on alcohol dehydrogenase activity in yeast at 5 to 50 uM in presence of NADH by colorimetric assay; details: dose 5-50 µM
[9] = system: Escherichia coli; experiment: Effect on d9-choline uptake in Escherichia coli MS 200-1 at 50 uM incubated for 15 mins by LC-MS/MS analysis; assay type: functional
[10] = system: Bacteria; experiment: Non-competitive inhibition of CutC (unknown origin) assessed as reduction in Vmax with constant Km using choline as substrate at 5 uM by Lineweaver-Burk plot based Michelis-Menten analysis
Outline: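 D. desulfuricans G20 CutC (20 μM) activated by CutD (40 μM) with dithionite (150 μM) and SAM (200 μM), anaerobic, in 50 mM potassium phosphate pH 8.0 with 50 mM KCl for 1 h, then diluted 20-fold. Coupled to yeast ADH (0.4 μM) with NADH (200 μM). Choline varied, inhibitor absent or at 5 μM. A340 read every 20 s for 10 min. Kinetics by Michaelis–Menten and Lineweaver–Burk plots, n = 3.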

[11] = system: Bacteria; experiment: Binding affinity to CutD (unknown origin) by CM5 sensor chip immobilization based surface plasmon resonance analysis

| Compound | IC50 [1] [µM] | EC50 [2] [µM] | remaining at 2 h, 33 µM [3] [%] | further results |
| --- | --- | --- | --- | --- |
| COc1cc(CCNC(=O)NC2CCCCC2CO)ccc1F (stereo unspecified) | 212 | 409 | > 90 | – |
| O=S(=O)(NCC1CCCC1O)c1ccc2cn[nH]c2c1 (stereo unspecified) | 301 | 488 | > 90 | – |
| O=C(CCc1ccccc1OC(F)(F)F)NC1CCCCNC1=O (stereo unspecified) | > 500 | > 1000 | > 90 | – |
| C[N+](C)(C)CC=O [BETAINE ALDEHYDE] | 26 | – | – | – |
| O=C1NCCCCC1NC(=O)N1CCCc2cc(F)ccc21 (stereo unspecified) | > 500 | > 1000 | > 90 | – |
| Cc1cc(C(=O)NC2CCNCC2)no1 | > 500 | > 1000 | > 90 | – |
| Cc1ccc(-n2nc(NC3CCN(C(N)=O)CC3)cc2C)cc1 | > 500 | > 1000 | > 90 | – |
| CN1CC=C[C@H](O)C1 | – | 11 | – | EC50 [4]: 83.9 µM |
| O=C(NC1CCCCC1CO)c1cc(F)cc2[nH]cnc12 (stereo unspecified) | > 500 | > 1000 | > 90 | – |

Continued, in another order:

| IC50 [1] [µM] | EC50 [2] [µM] | remaining at 2 h, 33 µM [3] [%] | Compound | further results |
| --- | --- | --- | --- | --- |
| 167 | 298 | > 90 | O=C(Nc1ccc(N2CCOCC2)nc1)NC1CCCCNC1=O (stereo unspecified) | – |
| 73 | 87 | > 90 | CC(O)CNC(=O)NC1CCN(Cc2ccccn2)CC1 (stereo unspecified) | – |
| 49 | 79 | > 90 | O=C(NCc1nc(-c2ccccc2)n[nH]1)NC1CCC(O)CC1 (stereo unspecified) | – |
| 210 | 376 | > 90 | CC(C)Nc1cccc(C(=O)NCCCN2CCC(O)CC2)c1 | – |
| 2.4 | 5.4 | > 90 | O=C(NC1CC1)C1CCN(Cc2nc3cc(F)ccc3o2)CC1 | inhibition [5]: Dose-dependent effect; Kd [6]: 4.05 µM; Activity [7]: Dose-dependent effect; Activity [8]: inactive; Activity [9]: inactive; inhibition [10]: Active; Activity [11]: Active; EC50 [4]: 38 µM |
| 110 | 175 | > 90 | Cn1c(N)nc2c(ncn2[C@@H]2O[C@H](CO)[C@@H](O)[C@H]2O)c1=O | – |
| 199 | 354 | > 90 | CN1CCC(NC(=O)NCCNc2ccccn2)CC1 | – |
| 85 | 143 | > 90 | Cc1cccc(NC2CCN(C(=O)Nc3cn[nH]c3)CC2)n1 | – |

Reference: ChEMBL document CHEMBL4715687, “A benzoxazole derivative as an inhibitor of anaerobic choline metabolism by human gut microbiota” (RSC Med Chem, 2020)
